Assay results reported in ChEMBL document CHEMBL3045615, “Synthesis and herbicidal evaluation of novel 3-[(alpha-hydroxy-substituted)benzylidene]pyrrolidine-2,4-diones” (J Agric Food Chem, 2005).

What was measured:
Assay type in all cases: functional
Echinochloa crus-galli [1] = assay: Herbicidal activity against Echinochloa crus-galli (barnyard grass) assessed as inhibition of seedling growth at 100 ug/ml at 28 +/- 1 degC measured after 65 hr by cup test
[2] = tested on: Brassica rapa subsp. oleifera; assay: Herbicidal activity against Brassica rapa subsp. oleifera assessed as inhibition of root growth at 10 ug/ml at 28 +/- 1 degC measured after 65 hr by root test
How it was run: (§1)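 Rape seeds were presoaked 4 h in distilled water. About 15 seeds were placed per 6-cm Petri plate on filter paper pre-wetted with 2 mL inhibitor solution. Plates germinated in the dark for 65 h at 28 ± 1 °C. Root length of 10 roots per plate was measured and averaged. Result expressed as percentage inhibition.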

Echinochloa crus-galli [3] = assay: Herbicidal activity against Echinochloa crus-galli (barnyard grass) assessed as inhibition of seedling growth at 10 ug/ml at 28 +/- 1 degC measured after 65 hr by cup test
[4] = tested on: Brassica rapa subsp. oleifera; assay: Herbicidal activity against Brassica rapa subsp. oleifera assessed as inhibition of root growth at 100 ug/ml at 28 +/- 1 degC measured after 65 hr by root test; how it was run: as §1
Amaranthus retroflexus [5] = assay: Herbicidal activity against Amaranthus retroflexus assessed as inhibition in green house at 1500 g/ha pre-emergence treatment measured after 15 days; settings: 360 h
How it was run: (§2)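 Greenhouse pot test. Two replicates per treatment. Control was the same amount of water, N,N-dimethylformamide and Tween 20. Fresh weights were taken 15 days after treatment, and percentage inhibition was calculated relative to controls.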

Echinochloa crus-galli [6] = assay: Herbicidal activity against Echinochloa crus-galli (barnyard grass) assessed as inhibition in green house at 1500 g/ha post-emergence treatment measured after 15 days; settings: 360 h; how it was run: as §2
Digitaria sanguinalis [7] = assay: Herbicidal activity against Digitaria sanguinalis (hairy crabgrass) assessed as inhibition in green house at 375 g/ha pre-emergence treatment measured after 15 days; settings: 360 h; how it was run: as §2
Echinochloa crus-galli [8] = assay: Herbicidal activity against Echinochloa crus-galli (barnyard grass) assessed as inhibition in green house at 750 g/ha pre-emergence treatment measured after 15 days; settings: 360 h; how it was run: as §2
Echinochloa crus-galli [9] = assay: Herbicidal activity against Echinochloa crus-galli (barnyard grass) assessed as inhibition in green house at 1500 g/ha pre-emergence treatment measured after 15 days; settings: 360 h; how it was run: as §2
Digitaria sanguinalis [10] = assay: Herbicidal activity against Digitaria sanguinalis (hairy crabgrass) assessed as inhibition in green house at 750 g/ha pre-emergence treatment measured after 15 days; settings: 360 h; how it was run: as §2
[11] = tested on: Brassica rapa subsp. oleifera; assay: Herbicidal activity against Brassica rapa subsp. oleifera assessed as inhibition in green house at 1500 g/ha post-emergence treatment measured after 15 days; settings: 360 h; how it was run: as §2
Amaranthus retroflexus [12] = assay: Herbicidal activity against Amaranthus retroflexus assessed as inhibition in green house at 1500 g/ha post-emergence treatment measured after 15 days; settings: 360 h; how it was run: as §2
[13] = tested on: Brassica rapa subsp. oleifera; assay: Herbicidal activity against Brassica rapa subsp. oleifera assessed as inhibition in green house at 1500 g/ha pre-emergence treatment measured after 15 days; settings: 360 h; how it was run: as §2
Echinochloa crus-galli [14] = assay: Herbicidal activity against Echinochloa crus-galli (barnyard grass) assessed as inhibition in green house at 375 g/ha pre-emergence treatment measured after 15 days; settings: 360 h; how it was run: as §2
Digitaria sanguinalis [15] = assay: Herbicidal activity against Digitaria sanguinalis (hairy crabgrass) assessed as inhibition in green house at 1500 g/ha pre-emergence treatment measured after 15 days; settings: 360 h; how it was run: as §2
Digitaria sanguinalis [16] = assay: Herbicidal activity against Digitaria sanguinalis (hairy crabgrass) assessed as inhibition in green house at 1500 g/ha post-emergence treatment measured after 15 days; settings: 360 h; how it was run: as §2

Row | SMILES | inhibition at 100 µg/mL (Echinochloa crus-galli [1]) [%] | inhibition at 10 µg/mL [2] [%] | inhibition at 10 µg/mL (Echinochloa crus-galli [3]) [%] | inhibition at 100 µg/mL [4] [%] | inhibition at 1500 g/ha (Amaranthus retroflexus [5]) [%] | inhibition at 1500 g/ha (Echinochloa crus-galli [6]) [%] | inhibition at 375 g/ha (Digitaria sanguinalis [7]) [%] | inhibition at 750 g/ha (Echinochloa crus-galli [8]) [%] | inhibition at 1500 g/ha (Echinochloa crus-galli [9]) [%] | inhibition at 750 g/ha (Digitaria sanguinalis [10]) [%] | inhibition at 1500 g/ha [11] [%] | inhibition at 1500 g/ha (Amaranthus retroflexus [12]) [%] | inhibition at 1500 g/ha [13] [%] | inhibition at 375 g/ha (Echinochloa crus-galli [14]) [%] | inhibition at 1500 g/ha (Digitaria sanguinalis [15]) [%] | inhibition at 1500 g/ha (Digitaria sanguinalis [16]) [%]
1 | CC(C)c1ccc(/C(O)=C2\C(=O)CN(C(C)C)C2=O)cc1 | 39 | 0 | 0 | 74 |  |  |  |  |  |  |  |  |  |  |  | 
2 | COc1ccc(/C(O)=C2\C(=O)CN(C(C)(C)C)C2=O)cc1 | 80 | 5 | 79 | 78 | 23 | 66 | 8 | 73 | 93 | 58 | 0 | 0 | 21 | 0 |  | 
3 | CCCc1ccc(/C(O)=C2\C(=O)CN(C3CC3)C2=O)cc1 | 41 | 0 | 8 | 75 |  |  |  |  |  |  |  |  |  |  |  | 
4 | CCCc1ccc(/C(O)=C2\C(=O)CN(C(C)C)C2=O)cc1 | 57 | 60 | 27 | 86 |  |  |  |  |  |  |  |  |  |  |  | 
5 | CCCCCc1ccc(/C(O)=C2\C(=O)CN(C(C)C)C2=O)cc1 | 12 | 14 | 5.7 | 29 |  |  |  |  |  |  |  |  |  |  |  | 
6 | COc1cc(OC)c(/C(O)=C2\C(=O)CN(C(C)C)C2=O)cc1OC | 64 | 60 | 0 | 62 |  |  |  |  |  |  |  |  |  |  |  | 
7 | Cc1ccccc1/C(O)=C1\C(=O)CN(C(C)C)C1=O | 77 | 15 | 77 | 62 | 50 | 76 | 30 | 68 | 84 | 66 | 44 | 0 | 0 | 43 |  | 
8 | COCCOCOc1ccc(/C(O)=C2\C(=O)CN(C3CC3)C2=O)cc1 | 12 | 19 | 0 | 51 |  |  |  |  |  |  |  |  |  |  |  | 
9 | COCCOCOc1cccc(/C(O)=C2\C(=O)CN(C3CC3)C2=O)c1 | 33 | 0 | 4 | 35 |  |  |  |  |  |  |  |  |  |  |  | 
10 | COc1ccc(/C(O)=C2\C(=O)CN(C(C)(C)C)C2=O)cc1OC | 59 | 58 | 0 | 70 |  |  |  |  |  |  |  |  |  |  |  | 
11 | CC(C)N1CC(=O)/C(=C(/O)c2cccc(Oc3ccccc3)c2)C1=O | 67 | 0 | 57 | 81 | 0 | 0 |  |  | 0 |  | 0 | 9 | 0 |  | 0 | 0
12 | COc1cc(/C(O)=C2\C(=O)CN(C(C)C)C2=O)cc(OC)c1OC | 0 | 61 | 0 | 69 |  |  |  |  |  |  |  |  |  |  |  | 
13 | O=C1CN(C2CC2)C(=O)/C1=C(\O)c1cccc(Oc2ccccc2)c1 | 66 | 28 | 58 | 80 | 0 | 15 |  |  | 0 |  | 3 | 9 | 0 |  | 0 | 10
14 | CC(C)N1CC(=O)/C(=C(/O)c2ccc(C(C)(C)C)cc2)C1=O | 44 | 0 | 28 | 85 |  |  |  |  |  |  |  |  |  |  |  | 
15 | Cc1ccc(/C(O)=C2\C(=O)CN(C(C)C)C2=O)cc1 | 78 | 8 | 77 | 86 | 11 | 67 |  | 22 | 77 | 0 | 20 | 0 | 24 |  |  | 
16 | COc1ccc(/C(O)=C2\C(=O)CN(C3CC3)C2=O)c(OC)c1 | 79 | 16 | 78 | 77 |  |  |  |  |  |  |  |  |  |  |  | 

Row | SMILES | inhibition at 100 µg/mL (Echinochloa crus-galli [1]) [%] | inhibition at 10 µg/mL [2] [%] | inhibition at 10 µg/mL (Echinochloa crus-galli [3]) [%] | inhibition at 100 µg/mL [4] [%] | inhibition at 1500 g/ha (Amaranthus retroflexus [5]) [%] | inhibition at 1500 g/ha (Echinochloa crus-galli [6]) [%] | inhibition at 375 g/ha (Digitaria sanguinalis [7]) [%] | inhibition at 750 g/ha (Echinochloa crus-galli [8]) [%] | inhibition at 1500 g/ha (Echinochloa crus-galli [9]) [%] | inhibition at 750 g/ha (Digitaria sanguinalis [10]) [%] | inhibition at 1500 g/ha [11] [%] | inhibition at 1500 g/ha (Amaranthus retroflexus [12]) [%] | inhibition at 1500 g/ha [13] [%] | inhibition at 375 g/ha (Echinochloa crus-galli [14]) [%] | inhibition at 1500 g/ha (Digitaria sanguinalis [15]) [%] | inhibition at 1500 g/ha (Digitaria sanguinalis [16]) [%]
17 | COc1ccc(/C(O)=C2\C(=O)CN(C(C)C)C2=O)cc1 | 80 | 12 | 80 | 71 | 11 | 75 | 38 | 92 | 98 | 54 | 6 | 0 | 0 | 20 |  | 
18 | Cc1ccc(/C(O)=C2\C(=O)CN(C(C)C)C2=O)c(C)c1 | 76 | 10 | 74 | 54 | 13 | 66 |  |  | 71 |  | 16 | 0 | 20 |  |  | 
19 | COCCOCOc1cccc(/C(O)=C2\C(=O)CN(C(C)C)C2=O)c1 | 74 | 0 | 8 | 10 |  |  |  |  |  |  |  |  |  |  |  | 
20 | COc1cc(/C(O)=C2\C(=O)CN(C3CC3)C2=O)cc(OC)c1OC | 26 | 45 | 4 | 60 |  |  |  |  |  |  |  |  |  |  |  | 
21 | Cc1cc(C)cc(/C(O)=C2\C(=O)CN(C3CC3)C2=O)c1 | 29 | 70 | 0 | 86 |  |  |  |  |  |  |  |  |  |  |  | 
22 | COc1ccccc1/C(O)=C1\C(=O)CN(C(C)C)C1=O | 78 | 3 | 77 | 59 | 16 | 87 |  |  | 93 |  | 21 | 0 | 0 |  |  | 
23 | CC(C)c1ccc(/C(O)=C2\C(=O)CN(C(C)(C)C)C2=O)cc1 | 18 | 75 | 10 | 83 |  |  |  |  |  |  |  |  |  |  |  | 
24 | COCCOCOc1ccc(/C(O)=C2\C(=O)CN(C(C)C)C2=O)cc1 | 21 | 19 | 0 | 51 |  |  |  |  |  |  |  |  |  |  |  | 
25 | COCCOCOc1ccccc1/C(O)=C1\C(=O)CN(C(C)C)C1=O | 52 | 7 | 17 | 28 |  |  |  |  |  |  |  |  |  |  |  | 
26 | CCCCCc1ccc(/C(O)=C2\C(=O)CN(C3CC3)C2=O)cc1 | 23 | 0 | 5 | 57 |  |  |  |  |  |  |  |  |  |  |  | 
27 | CC(C)(C)c1ccc(/C(O)=C2\C(=O)CN(C(C)(C)C)C2=O)cc1 | 18 | 64 | 4 | 79 |  |  |  |  |  |  |  |  |  |  |  | 
28 | Cc1ccc(/C(O)=C2\C(=O)CN(C(C)(C)C)C2=O)cc1 | 48 | 14 | 36 | 88 |  |  |  |  |  |  |  |  |  |  |  | 
29 | COc1ccc(/C(O)=C2\C(=O)CN(C(C)C)C2=O)cc1OC | 76 | 24 | 68 | 34 |  |  |  |  |  |  |  |  |  |  |  | 
30 | Cc1cc(C)cc(/C(O)=C2\C(=O)CN(C(C)C)C2=O)c1 | 42 | 3 | 22 | 81 |  |  |  |  |  |  |  |  |  |  |  | 
31 | Cc1cc(C)cc(/C(O)=C2\C(=O)CN(C(C)(C)C)C2=O)c1 | 40 | 41 | 1 | 82 |  |  |  |  |  |  |  |  |  |  |  | 
